Laboratory results published in ChEMBL document CHEMBL1137015, “Improved, selective, human intestinal carboxylesterase inhibitors designed to modulate 7-ethyl-10-[4-(1-piperidino)-1-piperidino]carbonyloxycamptothecin (Irinotecan; CPT-11) toxicity” (J Med Chem, 2009).
Activity calls are given as the source filed them.

Tests used:
[1] = molecular target: Cholinesterase (Homo sapiens) (UniProt P06276); test: Inhibition of human BchE using butyrylthiocholine as substrate by spectrophotometric multiwell plate assay
[2] = Inhibition of human intestinal CE-mediated irinotecan hydrolysis
Summary of the method: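 Human intestinal CE (25 U per reaction; 1 U converts 1 nmole o-nitrophenyl acetate/min) with 20µM CPT-11 in 50mM Hepes pH7.4, inhibitor 1nM to 100µM. Incubated 37°C for 5 min, stopped with cold acidified methanol, centrifuged. SN-38 measured by reverse phase HPLC. Fractional inhibition fitted to partial inhibition equation, model chosen by Akaike's criteria, Ki from best fit.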

[3] = Inhibition of human intestinal CE-mediated O-nitrophenyl acetate hydrolysis by spectrophotometry
Summary of the method: (§1)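 Enzyme activity read spectrophotometrically as release of o-nitrophenol from o-nitrophenyl acetate across increasing inhibitor concentrations. Inhibitors were freshly dissolved in DMSO, typically as 10mM stocks. Fractional inhibition was plotted against inhibitor concentration and fitted to a partial-inhibition equation including Ks, α and β. Inhibition mode was chosen by Akaike's information criteria, and Ki was taken from the best-fit model.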

Liver carboxylesterase 1 = molecular target: T1, Liver carboxylesterase 1 (Homo sapiens, UniProt P23141); test: Inhibition of human liver CE1-mediated O-nitrophenyl acetate hydrolysis by spectrophotometry; summary of the method: as §1
T1 sequence (P23141 whole entry): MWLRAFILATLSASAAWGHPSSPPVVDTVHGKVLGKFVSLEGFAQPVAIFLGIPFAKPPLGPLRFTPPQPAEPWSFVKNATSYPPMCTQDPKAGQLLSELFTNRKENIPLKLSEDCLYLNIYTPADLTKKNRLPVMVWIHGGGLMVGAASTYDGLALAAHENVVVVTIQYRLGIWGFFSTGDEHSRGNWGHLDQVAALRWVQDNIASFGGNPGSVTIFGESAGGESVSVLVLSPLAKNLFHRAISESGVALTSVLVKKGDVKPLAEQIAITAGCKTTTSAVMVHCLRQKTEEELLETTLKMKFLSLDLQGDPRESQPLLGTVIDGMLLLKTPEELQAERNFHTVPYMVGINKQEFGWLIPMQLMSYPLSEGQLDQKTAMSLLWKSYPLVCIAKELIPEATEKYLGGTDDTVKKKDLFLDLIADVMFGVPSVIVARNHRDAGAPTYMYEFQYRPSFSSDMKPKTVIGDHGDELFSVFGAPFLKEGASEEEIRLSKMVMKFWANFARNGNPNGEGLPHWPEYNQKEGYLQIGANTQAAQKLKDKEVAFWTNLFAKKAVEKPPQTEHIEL

[4] = molecular target: Acetylcholinesterase (Homo sapiens) (UniProt P22303); test: Inhibition of human AchE using acetylthiocholine as substrate by spectrophotometric multiwell plate assay
Acetylcholinesterase (Homo sapiens), sequence (P22303 whole entry): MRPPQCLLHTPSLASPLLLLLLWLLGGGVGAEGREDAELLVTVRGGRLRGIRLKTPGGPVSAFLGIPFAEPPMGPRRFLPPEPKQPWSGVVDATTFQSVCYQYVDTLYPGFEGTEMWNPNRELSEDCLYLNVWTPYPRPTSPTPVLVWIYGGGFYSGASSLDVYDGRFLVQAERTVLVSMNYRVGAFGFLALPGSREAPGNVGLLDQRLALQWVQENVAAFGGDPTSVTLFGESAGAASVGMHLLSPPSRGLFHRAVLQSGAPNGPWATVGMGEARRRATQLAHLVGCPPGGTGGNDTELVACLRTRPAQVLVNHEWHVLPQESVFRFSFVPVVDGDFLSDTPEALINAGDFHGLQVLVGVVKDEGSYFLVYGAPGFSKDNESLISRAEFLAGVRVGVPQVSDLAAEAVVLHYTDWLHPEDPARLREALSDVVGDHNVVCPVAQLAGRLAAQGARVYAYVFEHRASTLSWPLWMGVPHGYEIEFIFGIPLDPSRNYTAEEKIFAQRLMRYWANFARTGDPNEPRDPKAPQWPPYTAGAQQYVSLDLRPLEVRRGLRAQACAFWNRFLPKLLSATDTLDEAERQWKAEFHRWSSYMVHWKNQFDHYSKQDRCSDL

Cholinesterase (Homo sapiens), sequence (P06276 whole entry): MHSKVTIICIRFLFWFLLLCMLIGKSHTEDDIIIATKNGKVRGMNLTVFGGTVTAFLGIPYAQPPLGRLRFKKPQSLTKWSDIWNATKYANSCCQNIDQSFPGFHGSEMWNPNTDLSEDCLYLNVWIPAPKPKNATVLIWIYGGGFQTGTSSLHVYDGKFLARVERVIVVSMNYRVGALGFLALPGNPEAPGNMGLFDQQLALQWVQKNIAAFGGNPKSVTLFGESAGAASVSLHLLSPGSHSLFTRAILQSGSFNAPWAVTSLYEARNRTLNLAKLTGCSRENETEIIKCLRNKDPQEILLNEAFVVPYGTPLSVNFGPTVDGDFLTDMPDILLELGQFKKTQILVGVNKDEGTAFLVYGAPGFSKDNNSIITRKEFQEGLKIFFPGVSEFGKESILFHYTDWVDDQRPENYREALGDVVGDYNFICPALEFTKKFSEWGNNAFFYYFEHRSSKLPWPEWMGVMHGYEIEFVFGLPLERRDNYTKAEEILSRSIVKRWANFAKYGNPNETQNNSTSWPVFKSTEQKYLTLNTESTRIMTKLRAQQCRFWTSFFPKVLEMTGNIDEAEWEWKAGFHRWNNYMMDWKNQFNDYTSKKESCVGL

Row | Structure (SMILES) | Activity [1] | Ki [2] [µM] | Ki [3] [µM] | Ki (Liver carboxylesterase 1) [µM] | Activity [4]
1 | O=S(=O)(Nc1ccc2c(c1)Cc1cc(NS(=O)(=O)c3ccc(Cl)cc3)ccc1-2)c1ccc(Cl)cc1 | inactive | 0.0377 | 0.0235 | > 100 | inactive
2 | O=S(=O)(Nc1ccc2c(c1)Cc1cc(NS(=O)(=O)c3ccccc3)ccc1-2)c1ccccc1 | inactive | 0.0847 | 0.0908 | > 100 | inactive
3 | O=S(=O)(Nc1ccc(NS(=O)(=O)c2c(F)cccc2F)cc1)c1c(F)cccc1F | inactive | > 100 | 5.26 | > 100 | inactive
4 | O=S(=O)(Nc1ccc2c(c1)Cc1cc(NS(=O)(=O)c3cc(F)c(F)c(F)c3)ccc1-2)c1cc(F)c(F)c(F)c1 | inactive | 0.0581 | 0.0186 | > 100 | inactive
5 | O=S(=O)(Nc1c(F)c(F)c(NS(=O)(=O)c2ccc(Br)cc2)c(F)c1F)c1ccc(Br)cc1 | inactive | 0.028 | 0.0234 | > 100 | inactive
6 | Cc1c(C)c(NS(=O)(=O)c2cc(Cl)cc(Cl)c2)c(C)c(C)c1NS(=O)(=O)c1cc(Cl)cc(Cl)c1 | inactive | > 100 | 2.6 | > 100 | inactive
7 | O=S(=O)(Nc1ccc(NS(=O)(=O)c2cccc(Cl)c2)cc1)c1cccc(Cl)c1 | inactive | 0.062 | 0.074 | > 100 | inactive
8 | Cc1c(C)c(NS(=O)(=O)c2ccc(Br)cc2)c(C)c(C)c1NS(=O)(=O)c1ccc(Br)cc1 | inactive | > 100 | 3.24 | > 100 | inactive
9 | O=S(=O)(Nc1ccc(NS(=O)(=O)c2cccc(Br)c2)cc1)c1cccc(Br)c1 | inactive | 0.121 | 0.067 | > 100 | inactive
10 | O=S(=O)(Nc1ccc(NS(=O)(=O)c2ccc(F)cc2)cc1)c1ccc(F)cc1 | inactive | 0.079 | 0.355 | > 100 | inactive
11 | O=S(=O)(Nc1ccc(NS(=O)(=O)c2ccc(Br)cc2)cc1)c1ccc(Br)cc1 | inactive | 0.044 | 0.0852 | > 100 | inactive
